Source: ChEMBL document CHEMBL1124859, “Nonsteroidal antiinflammatory drug hydroxamic acids. Dual inhibitors of both cyclooxygenase and 5-lipoxygenase” (J Med Chem, 1990)

Experiments:
[1] = molecular target: T1, Polyunsaturated fatty acid 5-lipoxygenase (Rattus norvegicus, UniProt P12527); test: Inhibition of 5-lipoxygenase in intact RBL-1 cell line; assay type: cell-based
T1 sequence (P12527 whole entry): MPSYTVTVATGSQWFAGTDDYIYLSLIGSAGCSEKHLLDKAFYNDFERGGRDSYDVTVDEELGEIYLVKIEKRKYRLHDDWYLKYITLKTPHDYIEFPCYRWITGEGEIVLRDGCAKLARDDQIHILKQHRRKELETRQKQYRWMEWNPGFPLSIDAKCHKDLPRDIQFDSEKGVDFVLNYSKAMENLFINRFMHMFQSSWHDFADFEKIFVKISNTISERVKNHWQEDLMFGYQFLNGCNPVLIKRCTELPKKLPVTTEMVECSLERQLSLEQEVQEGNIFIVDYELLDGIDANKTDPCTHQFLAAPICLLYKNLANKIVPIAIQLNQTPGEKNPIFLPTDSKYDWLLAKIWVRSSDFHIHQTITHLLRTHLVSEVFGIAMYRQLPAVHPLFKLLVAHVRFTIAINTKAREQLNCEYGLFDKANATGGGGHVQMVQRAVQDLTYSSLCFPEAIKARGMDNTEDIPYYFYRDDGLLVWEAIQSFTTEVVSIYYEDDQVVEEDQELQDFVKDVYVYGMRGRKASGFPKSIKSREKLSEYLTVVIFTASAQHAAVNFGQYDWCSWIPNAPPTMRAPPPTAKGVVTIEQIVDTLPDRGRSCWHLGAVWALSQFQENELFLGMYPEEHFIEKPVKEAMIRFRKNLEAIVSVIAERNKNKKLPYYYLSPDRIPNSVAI
Summary of the method: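 RBL-1 cells at 2 × 10⁶ cells/mL were held in PBS with 1.0 mM Ca²⁺. They were incubated with or without inhibitor for 7 min at 37 °C, with 5 μM ionophore A-23187. LTB₄ was measured by radioimmunoassay. IC50 came from regression of percent inhibition against inhibitor concentration; otherwise percent inhibition at the highest concentration tested was given.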

Rattus norvegicus [2] = test: In vivo percent inhibition of mycobacterium foot-pad edema (MFE) after peroral administration was determined.; assay type: functional
Summary of the method: (§1)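 Compounds were given orally to rats at the stated doses in mg/kg. Groups held 7–14 animals each. Foot-pad edema was scored as percent inhibition against controls, or as the dose giving a set level of inhibition (ID25 or ID40).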

Rattus norvegicus [3] = test: In vivo ulcerogenicity was determined after peroral administration at a dose of 200 mg/kg in rat; No significant ulceration; assay type: functional, organism-based; design: dose 200 mg/kg
Rattus norvegicus [4] = test: In vivo ulcerogenicity was determined after peroral administration in rat; assay type: functional
Summary of the method: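 Rats were dosed orally. The ulcerogenic dose (UD50) was taken as the oral dose in mg/kg that produced ulcers in 50% of the rats tested.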

Rattus norvegicus [5] = organism: Rattus norvegicus; test: Relative binding affinity to 5-lipoxygenase and cyclooxygenase
Rattus norvegicus [6] = test: In vivo percent inhibition of carrageenan foot-pad edema (CFE) after peroral administration was determined.; assay type: functional; summary of the method: as §1

Row | Compound | ID40 (Rattus norvegicus [2]) [mg/kg] | IC50 ratio (Rattus norvegicus [5]) | IC50 ([1]; read-out: IC50) [µM] | also measured
1 | CC(C)Cc1ccc(C(C)C(=O)O)cc1 (centres undefined) [IBUPROFEN] |  |  |  | IC50 ([1]; rbl-1): No significant inhibition
2 | Cc1ccc(Cl)c(Nc2ccccc2C(=O)NO)c1Cl | 27 |  |  | UD50 (Rattus norvegicus [3]): No significant inhibition
3 | COc1ccc2c(c1)c(CC(=O)NO)c(C)n2C(=O)c1ccc(Cl)cc1 [OXAMETACIN] |  | 6.8 |  | UD50 (Rattus norvegicus [4]): 103 mg/kg
4 | COc1ccc2c(c1)c(CC(=O)N(O)C(C)C)c(C)n2C(=O)c1ccc(Cl)cc1 | 0.82 |  |  | UD50 (Rattus norvegicus [3]): No significant inhibition
5 | CONC(=O)CC1=C(C)/C(=C/c2ccc([S+](C)[O-])cc2)c2ccc(F)cc21 (centres undefined) |  |  | 26 | 
6 | CONC(=O)c1ccccc1Nc1c(Cl)ccc(C)c1Cl | 24 |  |  | ID25 (Rattus norvegicus [6]): 1.3 mg/kg; UD50 (Rattus norvegicus [3]): No significant inhibition
7 | Cc1ccc(Cl)c(Nc2ccccc2C(=O)[O-])c1Cl.O.[Na+] [MECLOFENAMATE SODIUM] | 0.39 |  |  | ID25 (Rattus norvegicus [6]): 8.2 mg/kg; UD50 (Rattus norvegicus [4]): 36 mg/kg
8 | Cc1ccc(Cl)c(Nc2ccccc2C(=O)N(C)O)c1Cl | 2.5 |  |  | ID25 (Rattus norvegicus [6]): 0.2 mg/kg; UD50 (Rattus norvegicus [3]): No significant inhibition
9 | CC1=C(CC(=O)O)c2cc(F)ccc2/C1=C\c1ccc([S+](C)[O-])cc1 (centres undefined) |  |  | > 100 | 
10 | CONC(=O)C(C)c1ccc(CC(C)C)cc1 (centres undefined) |  | > 5.5 | > 32 | 
11 | CONC(=O)Cc1c(C)n(C(=O)c2ccc(Cl)cc2)c2ccc(OC)cc12 |  | > 120 |  | UD50 (Rattus norvegicus [4]): 42 mg/kg
12 | CC(C)Cc1ccc(C(C)C(=O)N(C)O)cc1 (centres undefined) |  | 0.06 | 1.2 | 
13 | CC(C)Cc1ccc(C(C)C(=O)NO)cc1 (centres undefined) [IBUPROXAM] |  | 2 | 20 | 
14 | COc1ccc2c(c1)c(CC(=O)O)c(C)n2C(=O)c1ccc(Cl)cc1 [INDOMETHACIN] | 0.21 |  | > 100 | UD50 (Rattus norvegicus [4]): 5.4 mg/kg
